The chains are these.
B1: tRNA (parent)
chain: GUUCCGUUGGCGUAAUGGUAACGCGUCUCCCUCCUAAGGAGAAGACUGCGGGUUCGAGUCCCGUACGGAACG

Fewer inactive variants are shown than the library holds.

The data set covers variants of B1. In words: yeast fitness relative to wild type (ratio to wild type); higher = fitter; tRNA-Arg(CCU), competitive growth, 37 C, YPD. The gist of the method: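 The tRNA-Arg(CCU) gene variants were made by chemical synthesis with a 3% per-site mutation rate at 69 sites and inserted at the native genomic locus of Saccharomyces cerevisiae. After pooling, the strains were competed in YPD at 37°C for 24 hours in six parallel replicates. Gene amplicons from the start population and each end population were read by 100-nucleotide paired-end sequencing, and Darwinian fitness relative to wild type was taken from genotype frequency changes. Genotypes needed ≥ 100 starting reads, and estimates < 0.5 were set to 0.5.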
With U13C G23C C49U, the yeast fitness was at most 0.5.

Turning to G9A U32C C33G A37G G52A C55U G63A A65U, the yeast fitness was at most 0.5. Then U26G C61U G63C A65G, with 0.799; and C11U A20U C22A U53G, with at most 0.5; and U2C G23C C27G A45G G52A C66A, with 0.534. With U28C G52A A69U, the yeast fitness came to 0.592. Then G12A G58A, with 0.924; and U8C U26G C33G A37C U54A, with at most 0.5.

Take A15C C29A U54A: the yeast fitness was at most 0.5.

As to U35G U54A C62U G68A, the yeast fitness was at most 0.5. Then G6A G9C A42U, with at most 0.5.

With U2C C34U A65U, the yeast fitness was found to be 0.6.

As for U7G C30U G50C, the yeast fitness was at most 0.5.

Turning to A21C C27A G50C, the yeast fitness is at most 0.5. Then U13A C31G A42G, with 0.699; and G9C A40U A65C, with 0.531; and G44A C62U, with 0.874. As for U2A C11G C30A A57G, the yeast fitness was at most 0.5.

For U2A C11U G48C, the yeast fitness was at most 0.5.

Consider G9A U13A U19C C30U C61A, for which the yeast fitness was at most 0.5.

As to U26A C27U G41A A65G, the yeast fitness is 0.534. In the case of U19C A40G it was 0.898. Then C5A U19A A20C C24G C34G, with at most 0.5. In the case of G12A G52A U59C it was at most 0.5. Take G18C U59C: the yeast fitness is 0.559. In the case of A42U A43C C49A it was at most 0.5; in that of C30U U64C, 0.902.

As for A21U A69G, the yeast fitness was 0.826. As for C5G C46U, the yeast fitness came to 0.88. Then C11G G17C G63A, with at most 0.5; and A20U C55U, with 0.76; and C5G C61A, with 0.651. In the case of A43G C62A it was 0.72; in that of C5U U47A C49U A69U, at most 0.5; in that of C5U C27G U28G, at most 0.5. Then C11A C27G U35A A43U U54C A65G G68A, with at most 0.5. Take C55A A57C G68C: the yeast fitness worked out at 0.5. In the case of A15C A42C C55G it was 0.547; in that of C31U G48C A69C, 0.67. Then A21C C22A C30U G48C, with at most 0.5. Then U13C C31G C33A C66A, with at most 0.5; and A15C C33G C60U C62U, with at most 0.5; and C5A C22U C31G C60A, with at most 0.5. Turning to C33G C34A A43G C61U A65C, the yeast fitness was at most 0.5. Then C60G A69U A70U, with 0.545; and C29U A65C, with 0.751; and U13C G25A, with 0.902. Consider U19G C22U C31U A40U A69U, for which the yeast fitness is 0.569. With C27A A45U C60G A65U, the yeast fitness turned out to be 0.54. In the case of C5G C22A A42C it was at most 0.5; in that of A15C G17C C22G C24A C31A G67C, 0.752. In the case of A20U C30U it was 0.783; in that of G10C G12C G39A G50A A69U, at most 0.5; in that of U16C A36C A37U, at most 0.5. Then U7C C30A A42C C60U A69G, with at most 0.5; and U3A U13C C29A A43G, with at most 0.5.

Consider C34U C55U G63C, for which the yeast fitness was at most 0.5. In the case of A14G G25A A69U it was 0.77. Take A42G G50C G58A A69C: the yeast fitness was at most 0.5.

As to G38A U47G, the yeast fitness came out at 0.574. In the case of U8C U19A it was 0.923. In the case of U8C A40C it was 1.02; in that of A15G A37C A69C, 0.863.

For the variant U2G C33A G39C A69U, the yeast fitness was at most 0.5. In the case of C33U C49G A65C it was 0.504.

Turning to C11A C29G A57G C66A, the yeast fitness is at most 0.5. In the case of G38C A45C it was 0.58; in that of C11G A20U C24A G25C A43U, at most 0.5. In the case of U28A C30A G67U it was 0.642; in that of A42C A70G, 0.87.

On to G10C A15G C31A C33U A40C G44C G48U C49G, for which the yeast fitness is at most 0.5.

C24U G58C A65U: the yeast fitness was 0.644. Then A20U C46U G63A, with 0.777; and U3C C4U A15G U26A U32A C60G G67A, with at most 0.5. Then C11U A42G C60G, with at most 0.5; and G25C U26G A40U C46G A70U, with at most 0.5; and A36G C55A A69U, with 0.635. In the case of U3G U8C C33U U54C C66A it was at most 0.5.

Regarding U7C A37G A42C C49G C61U, the yeast fitness was determined as 0.504. In the case of C4U G10A U13C C24U it was 0.741.

For G25C G68C, the yeast fitness stood at 0.796.

For A43U A69G, the yeast fitness came out at 0.886. In the case of G6A A43U C46A it was 0.649. Then A37U U59A, with 0.706. As for U26G C31U C62U, the yeast fitness was found to be 0.695. As to G9A U16G, the yeast fitness is 0.799. In the case of A21G C61G C66U A69U it was at most 0.5; in that of C5U C27G C31G G44C A45G, at most 0.5.

For A14G C46A A57G, the yeast fitness is 0.743. Then C4A C34G G38C, with at most 0.5; and C4A G17C C31G A37C, with 0.748.

In the case of G41U G52C, the yeast fitness was 0.584. Then C5A G25A U28C C31U A40C A42G A69C, with at most 0.5; and C4U G12C U64C A70U, with at most 0.5; and U8C C33G A43C C66A, with at most 0.5. In the case of A21U A40U A70U it was 0.657.

For A42G A43C A69G, the yeast fitness is 0.835. Then U2G C4A C22U U28G A42U, with at most 0.5.

With U13C A40U A69U, the yeast fitness was determined as 0.793. In the case of A15C A40U G63A A65G G67A it was at most 0.5; in that of A36U G56A A69U, at most 0.5. Then C30U C46A G50A, with 0.632; and U8C C27G G44A, with at most 0.5; and G9C C27U G41A, with 0.728. Turning to C5U U8C A20G C30A C61U, the yeast fitness worked out at 0.544. G17C C27U A37G A65G: the yeast fitness was at most 0.5.

In the case of G9C A14G U47C, the yeast fitness is at most 0.5. Then U19A C24U U64C, with 0.689.

Regarding A15C A20U, the yeast fitness is 0.63. As to C5G C30G C66U, the yeast fitness was at most 0.5. Then C11A A43G U47C A65C, with at most 0.5.

In the case of U3G C22G C29A, the yeast fitness is at most 0.5. Then C46A A57U, with 0.792; and C22G C34A G41A, with at most 0.5; and C5U U64A, with 0.933. In the case of U19A A37U C55G it was 0.593. In the case of U26G G67C G68A it was at most 0.5. As to C4G U7A U59A, the yeast fitness was found to be 0.621. In the case of C31U G58A U59A it was 0.672; in that of G50A G56C, 0.635; in that of A42G A45G C46U, 0.726. In the case of U7G C11G it was 0.692; in that of C4U U19A C30G A36C C66A G68C, at most 0.5. Then G6C A45C U47C G68C, with at most 0.5.

On to A21C C29U C31G, for which the yeast fitness was at most 0.5. G9U G63A A65U: the yeast fitness is at most 0.5. Then A21C A57U C60U C62U C66U, with 0.612; and G56A A65C A69C, with at most 0.5; and G17C C46A, with 0.609.

As for G17A C22G C29U, the yeast fitness is at most 0.5. Then A20C U47G A69U, with 0.559; and U19C A20U C22U C27G G39U, with at most 0.5; and C5G G18A A57G A65C, with at most 0.5.

Regarding C5A A37C C55A G56C, the yeast fitness is at most 0.5.

As for C4U C31A, the yeast fitness was determined as 0.827. On to U3C U19C, for which the yeast fitness came out at 0.929.

Regarding C5G A14C G18A C49U, the yeast fitness is at most 0.5. In the case of C11G C22U A70U it was at most 0.5. In the case of G18C C30G, the yeast fitness was at most 0.5.

Turning to G23U G38C A57G, the yeast fitness is at most 0.5. In the case of G6A G18C A21C C33A G52A it was at most 0.5; in that of U3C U19A C22U G23A, at most 0.5. In the case of U53A G58U C61U C62A it was at most 0.5; in that of A15C G41C U59G A70G, at most 0.5; in that of C5G G6A G23A, at most 0.5. On to A21U G25A C29A A36G C46A C55A, for which the yeast fitness is at most 0.5. In the case of U8C A21U G56C G63A U64C G67C it was at most 0.5; in that of U47C C49A, 0.65; in that of G48A A69C, 0.96. Then U32G A40U G52A A57U, with at most 0.5; and C5U G10C A21U C22U U32C C46U C61G, with at most 0.5.

In the case of A15U G48C, the yeast fitness turned out to be 0.669. Then A57C G58A, with 0.696.

For the variant C33A U53A C60G, the yeast fitness was found to be 0.681. In the case of C4A A14G C30G A45G G52A it was 0.609; in that of U3C C4G A20G A43G, at most 0.5; in that of G10A C11U C29A C34A G44A A69C, at most 0.5. Consider U2C U19G C60A, for which the yeast fitness was 0.528.

On to C5U U8A G18C A20G, for which the yeast fitness was 0.537. Then C11A A21C C31A G58A, with at most 0.5; and G52C C60U, with 0.533; and A15C C31G C55A, with 0.608. Take U7G A36U C60U: the yeast fitness is at most 0.5.

For C22U C24A G56A A70U, the yeast fitness is at most 0.5. In the case of A14G G17A C34U C55G it was at most 0.5.

On to C4A C22G C30U A40G A45C, for which the yeast fitness is at most 0.5. In the case of G39A U47A A57G, the yeast fitness was at most 0.5.

The record behind these values is the RNAGym collection of RNA variant scans (doi:10.1126/science.aae0568).
